GI50 data for 17 compounds are collected here from ChEMBL document CHEMBL6083196, “Synthesis and cytotoxic activity of madecassic acid-silybin conjugate compounds in liver cancer cells” (2024).

Structures are written as SMILES. Where only a bound is given, the exact number is not on record here.

The test deals with HepG2. The test can be described thus: Cytotoxicity against human HepG2 cells incubated for 96 hrs by MTT assay. In kind it is functional. The method, boiled down: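 Cells grown in DMEM with 10% FBS and 1% antibiotic at 37 °C, 5% CO2. Trypsinised, seeded at 3 × 10^4 cells per mL, treated over an eight-point titration for 96 h. MTT (0.5 mg mL−1) added for 4 h at 37 °C, formazan dissolved in DMSO, absorbance read at 570 nm. GI50 is the concentration halving the MTT signal versus untreated control. Ellipticine served as reference; n ≥ 3 repeats.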
In general terms: Tetrazolium assays rely on reduction of a dye to a coloured formazan, in cell work by metabolically active cells.
The term GI50 denotes the concentration that inhibits growth by half. A higher GI50 goes with less potent growth inhibition. Turning to `COc1cc([C@H]2Oc3cc([C@H]4Oc5cc(O)cc(O)c5C(=O)[C@@H]4OC(=O)CCNC(=O)[C@]45CC[C@@H](C)[C@H](C)[C@H]4C4=CC[C@@H]6[C@@]7(C)C[C@@H](OC(C)=O)[C@H](OC(C)=O)[C@@](C)(COC(C)=O)[C@@H]7[C@H](O)C[C@@]6(C)[C@]4(C)CC5)ccc3O[C@@H]2CO)ccc1O`, halving of growth (GI50) required 141 µM.

`COc1cc([C@H]2Oc3cc([C@H]4Oc5cc(OC(C)=O)cc(OC(C)=O)c5C(=O)[C@@H]4OC(=O)CNC(=O)[C@]45CC[C@@H](C)[C@H](C)[C@H]4C4=CC[C@@H]6[C@@]7(C)C[C@@H](OC(C)=O)[C@H](OC(C)=O)[C@@](C)(COC(C)=O)[C@@H]7[C@H](O)C[C@@]6(C)[C@]4(C)CC5)ccc3O[C@@H]2COC(C)=O)ccc1OC(C)=O`: growth was halved (GI50) at 122 µM.

Take `COc1cc([C@H]2Oc3cc([C@H]4Oc5cc(OC(C)=O)cc(OC(C)=O)c5C(=O)[C@@H]4OC(=O)CCNC(=O)[C@]45CC[C@@H](C)[C@H](C)[C@H]4C4=CC[C@@H]6[C@@]7(C)C[C@@H](OC(C)=O)[C@H](OC(C)=O)[C@@](C)(COC(C)=O)[C@@H]7[C@H](O)C[C@@]6(C)[C@]4(C)CC5)ccc3O[C@@H]2COC(C)=O)ccc1OC(C)=O`: the GI50 stood at 360 µM.

With `COc1cc([C@H]2Oc3cc(-c4cc(=O)c5c(O)cc(OC(=O)[C@]67CC[C@@H](C)[C@H](C)[C@H]6C6=CC[C@@H]8[C@@]9(C)C[C@@H](OC(C)=O)[C@H](OC(C)=O)[C@@](C)(COC(C)=O)[C@@H]9[C@H](O)C[C@@]8(C)[C@]6(C)CC7)cc5o4)ccc3O[C@@H]2CO)ccc1O`, the GI50 was over 500 µM.

Compound `COc1cc([C@H]2Oc3cc(-c4oc5cc(OC(C)=O)cc(OC(C)=O)c5c(=O)c4OC(=O)[C@]45CC[C@@H](C)[C@H](C)[C@H]4C4=CC[C@@H]6[C@@]7(C)C[C@@H](OC(C)=O)[C@H](OC(C)=O)[C@@](C)(COC(C)=O)[C@@H]7[C@H](O)C[C@@]6(C)[C@]4(C)CC5)ccc3O[C@@H]2COC(C)=O)ccc1OC(C)=O` yielded a 50% growth inhibitory concentration (GI50) of 471 µM.

On to `COc1cc([C@H]2Oc3cc([C@H]4Oc5cc(OC(C)=O)cc(OC(C)=O)c5C(=O)[C@@H]4OC(=O)CNC(=O)[C@]45CC[C@@H](C)[C@H](C)[C@H]4C4=CC[C@@H]6[C@@]7(C)C[C@@H](OC(C)=O)[C@H](OC(C)=O)[C@@](C)(COC(C)=O)C7=CC[C@@]6(C)[C@]4(C)CC5)ccc3O[C@@H]2COC(C)=O)ccc1OC(C)=O`, for which the GI50 worked out at 243 µM.

With `COc1cc([C@H]2Oc3cc([C@H]4Oc5cc(O)cc(O)c5C(=O)[C@@H]4OC(=O)CNC(=O)[C@]45CC[C@@H](C)[C@H](C)[C@H]4C4=CC[C@@H]6[C@@]7(C)C[C@@H](OC(C)=O)[C@H](OC(C)=O)[C@@](C)(COC(C)=O)C7=CC[C@@]6(C)[C@]4(C)CC5)ccc3O[C@@H]2CO)ccc1O`, the 50% growth inhibitory concentration (GI50) was 174 µM.

`COc1cc([C@H]2Oc3cc([C@H]4Oc5cc(O)cc(O)c5C(=O)[C@@H]4OC(=O)CCNC(=O)[C@]45CC[C@@H](C)[C@H](C)[C@H]4C4=CC[C@@H]6[C@@]7(C)C[C@@H](OC(C)=O)[C@H](OC(C)=O)[C@@](C)(COC(C)=O)C7=CC[C@@]6(C)[C@]4(C)CC5)ccc3O[C@@H]2CO)ccc1O` registered a GI50 of 344 µM.

For `CC(=O)OC[C@@]1(C)[C@@H]2[C@H](O)C[C@]3(C)[C@H](CC=C4[C@@H]5[C@@H](C)[C@H](C)CC[C@]5(C(=O)O)CC[C@]43C)[C@@]2(C)C[C@@H](OC(C)=O)[C@@H]1OC(C)=O`, the GI50 was 44.1 µM.

Compound `CC(=O)OC[C@@]1(C)C2=CC[C@]3(C)C(CC=C4[C@@H]5[C@@H](C)[C@H](C)CC[C@]5(C(=O)O)CC[C@]43C)[C@@]2(C)C[C@@H](OC(C)=O)[C@@H]1OC(C)=O` (some centres not stated) registered a GI50 of 38.5 µM.

Compound `COc1cc([C@H]2Oc3cc([C@H]4Oc5cc(OC(C)=O)cc(OC(C)=O)c5C(=O)[C@@H]4OC(=O)CCCCCCCCCCNC(=O)[C@]45CC[C@@H](C)[C@H](C)[C@H]4C4=CC[C@@H]6[C@@]7(C)C[C@@H](OC(C)=O)[C@H](OC(C)=O)[C@@](C)(COC(C)=O)[C@@H]7[C@H](O)C[C@@]6(C)[C@]4(C)CC5)ccc3O[C@@H]2COC(C)=O)ccc1OC(C)=O` showed a GI50 of 199 µM.

The compound `COc1cc([C@H]2Oc3cc([C@H]4Oc5cc(OC(=O)[C@]67CC[C@@H](C)[C@H](C)[C@H]6C6=CC[C@@H]8[C@@]9(C)C[C@@H](OC(C)=O)[C@H](OC(C)=O)[C@@](C)(COC(C)=O)[C@@H]9[C@H](O)C[C@@]8(C)[C@]6(C)CC7)cc(O)c5C(=O)[C@@H]4O)ccc3O[C@@H]2CO)ccc1O` showed a GI50 of over 500 µM.

With `COc1cc([C@H]2Oc3cc([C@H]4Oc5cc(O)cc(O)c5C(=O)[C@@H]4OC(=O)CCCCCCCCCCNC(=O)[C@]45CC[C@@H](C)[C@H](C)[C@H]4C4=CC[C@@H]6[C@@]7(C)C[C@@H](OC(C)=O)[C@H](OC(C)=O)[C@@](C)(COC(C)=O)[C@@H]7[C@H](O)C[C@@]6(C)[C@]4(C)CC5)ccc3O[C@@H]2CO)ccc1O`, the GI50 worked out at 383 µM.

Take `COc1cc([C@H]2Oc3cc([C@H]4Oc5cc(OC(C)=O)cc(OC(C)=O)c5C(=O)[C@@H]4OC(=O)CCNC(=O)[C@]45CC[C@@H](C)[C@H](C)[C@H]4C4=CC[C@@H]6[C@@]7(C)C[C@@H](OC(C)=O)[C@H](OC(C)=O)[C@@](C)(COC(C)=O)C7=CC[C@@]6(C)[C@]4(C)CC5)ccc3O[C@@H]2COC(C)=O)ccc1OC(C)=O`: the GI50 turned out to be 352 µM.

As for `COc1cc([C@H]2Oc3cc(-c4oc5cc(O)cc(O)c5c(=O)c4OC(=O)[C@]45CC[C@@H](C)[C@H](C)[C@H]4C4=CC[C@@H]6[C@@]7(C)C[C@@H](OC(C)=O)[C@H](OC(C)=O)[C@@](C)(COC(C)=O)[C@@H]7[C@H](O)C[C@@]6(C)[C@]4(C)CC5)ccc3O[C@@H]2CO)ccc1O`, growth was halved (GI50) at 217 µM.

As to `Cc1c2ccncc2c(C)c2c1[nH]c1ccccc12` [ELLIPTECINE], the GI50 amounted to 0.42 µM.

Compound `COc1cc([C@H]2Oc3cc([C@H]4Oc5cc(O)cc(O)c5C(=O)[C@@H]4O)ccc3O[C@@H]2CO)ccc1O` [SILYBIN A] came in with a GI50 of 285 µM.
